By MIC is commonly meant the smallest concentration in the dilution series that meets the test's criterion for growth inhibition. Lower therefore signals inhibition by little substance.

Molecules are shown by their SMILES. Values after ≈ are worked out from the molar mass of the structure shown. Bounds are passed on as bounds.

Assay [1] relates to Candida albicans. Kind of assay: Minimum inhibitory concentration required to inhibit Candida albicans (in vitro). It is filed as functional. In short, it runs like this:
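Broth dilution in defined medium (NH4Cl, K2HPO4, MgSO4, sodium citrate, PIPES, biotin, glucose; pH 7.1), strain P712 from frozen log-phase stocks. Inoculum 4500 CFU per 3 mL tube, final drug 50–0.01 μg/mL, or microtiter wells (0.05 mL) with 4-fold dilutions. 28 °C, 160 rpm, 20–24 h.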

For assay [2], the system named is Candida albicans. Kind of assay: Ratio of I50 evaluated for inhibition of DHFR in humans to Candida albicans. An outline of the steps: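 Selectivity index is the human DHFR I50 divided by the C. albicans DHFR I50. The C. albicans enzyme (E. coli-expressed, 0.2 nM) was run in 0.1 M imidazole chloride, pH 6.4. Recombinant human enzyme (2 nM) was run in 50 mM Sorenson's phosphate, pH 7.0. Enzyme, NADPH and inhibitor were preincubated 2 min before substrate was added. I50 came from linear regression of % inhibition of steady-state velocity vs log concentration.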

Turning to `COc1cccc(Sc2cccc3nc(N)nc(N)c23)c1`, in the assay with Candida albicans [1], the minimal inhibitory concentration (MIC) was 0.25 µg/mL (≈ 0.838 µM).
The same measure, in the same setting: with `CCN(CC)c1ccc(Sc2cccc3nc(N)nc(N)c23)cc1` the figure was 2.5 µg/mL (≈ 7.36 µM).
`Nc1nc(N)c2c(Sc3ccc(O)cc3)cccc2n1`: the Selectivity index in the assay on Candida albicans [2] amounted to 5. Moreover, in the assay on Candida albicans [1], inhibition of growth (MIC) required 10 µg/mL (≈ 35.2 µM).
As to `Nc1nc(N)c2c(Sc3ccc(Br)cc3)cccc2n1`, the Selectivity index in the assay on Candida albicans [2] amounted to 100. For the same molecule, the MIC in the assay with Candida albicans [1] amounted to 0.25 µg/mL (≈ 0.72 µM).
In turn, `CC(C)(C)c1ccc(Sc2c(C#N)ccc3nc(N)nc(N)c23)cc1` came in with an MIC in the assay on Candida albicans [1] greater than 5 µg/mL.
On the same count and under the same terms, with `CCCCCCc1ccc(Sc2cccc3nc(N)nc(N)c23)cc1` the figure was 50 µg/mL (≈ 142 µM); with `COc1cc(Sc2cccc3nc(N)nc(N)c23)cc(OC)c1OC`, 5 µg/mL (≈ 13.9 µM); with `COc1cc(Cc2cnc(N)nc2N)cc(OC)c1OC` [TRIMETHOPRIM], greater than 50 µg/mL.
On the same count and under the same terms, next, `COc1cc(NCc2ccc3nc(N)nc(N)c3c2C)cc(OC)c1OC` [TRIMETREXATE]: greater than 50 µg/mL.
With `N#Cc1ccc(Sc2cccc3nc(N)nc(N)c23)cc1`, the Selectivity index in the assay on Candida albicans [2] stood at 100. The minimal inhibitory concentration (MIC) against Candida albicans [1] is greater than 50 µg/mL.
`Nc1ccc(Sc2cccc3nc(N)nc(N)c23)cc1`: the Selectivity index in the assay with Candida albicans [2] was 5. Also, in the assay on Candida albicans [1], 2.5 µg/mL (≈ 8.82 µM) was the least that counted as inhibitory (MIC).
On the same counts, the results for `Nc1nc(N)c2c(Sc3ccc(F)cc3)cccc2n1` are 40 and 0.25 µg/mL (≈ 0.873 µM).
In the same order, the values of `Nc1nc(N)c2c(Sc3cccc(Cl)c3)cccc2n1` are 6 and 0.5 µg/mL (≈ 1.65 µM).
Regarding `CC(C)(C)c1ccc(Sc2cccc3nc(N)nc(N)c23)cc1`, the minimal inhibitory concentration (MIC) in the assay on Candida albicans [1] turned out to be 0.1 µg/mL (≈ 0.308 µM).
On the same count and under the same terms, next, `CC(C)c1ccc(Sc2cccc3nc(N)nc(N)c23)cc1`: 0.25 µg/mL (≈ 0.805 µM).
Molecule `CC(C)(C)c1ccc(Sc2c(N)ccc3nc(N)nc(N)c23)cc1` registered an MIC against Candida albicans [1] of 5 µg/mL (≈ 14.7 µM).
For `Nc1nc(N)c2c(Sc3ccccc3)cccc2n1`, the MIC in the assay with Candida albicans [1] stood at 0.05 µg/mL (≈ 0.186 µM).
In turn, `COc1ccc(Sc2cccc3nc(N)nc(N)c23)cc1` gave an MIC in the assay with Candida albicans [1] of 0.25 µg/mL (≈ 0.838 µM). This MIC is about 5-fold higher than that of the molecule before.
Regarding `Nc1nc(N)c2c(Sc3ccc(Cl)cc3)cccc2n1`, in the assay on Candida albicans [1], the MIC was 0.5 µg/mL (≈ 1.65 µM).
Same read-out and setting: with `Cc1ccc(Sc2cccc3nc(N)nc(N)c23)cc1` the figure was 0.25 µg/mL (≈ 0.885 µM).
As to `COc1ccc(Sc2cccc3nc(N)nc(N)c23)cc1OC`, in the assay on Candida albicans [2], the Selectivity index turned out to be 79. This molecule displayed an MIC with Candida albicans [1] greater than 50 µg/mL.
On to `CC(C)COc1ccc2nc(N)nc(N)c2c1Sc1ccc(C(C)(C)C)cc1`, for which the Selectivity index in the assay on Candida albicans [2] was determined as 10. Also, the MIC with Candida albicans [1] is 0.8 µg/mL (≈ 2.02 µM).
As for `Nc1nc(N)c2c(Sc3ccc(C4CCCCC4)cc3)cccc2n1`, the Selectivity index with Candida albicans [2] is greater than 200. In the assay on Candida albicans [1], this molecule came in with a minimum inhibitory concentration (MIC) of 1 µg/mL (≈ 2.85 µM).
Regarding `COc1ccc(OC)c(Cc2cnc3nc(N)nc(N)c3c2C)c1` [PIRITREXIM], the minimum inhibitory concentration (MIC) against Candida albicans [1] is greater than 10 µg/mL.
Still for that read-out and setting: next, `CCc1nc(N)nc(N)c1-c1ccc(Cl)cc1` [PYRIMETHAMINE]: greater than 50 µg/mL.
On to `Nc1nc(N)c2c(Sc3ccccc3Cl)cccc2n1`, for which the Selectivity index in the assay with Candida albicans [2] was found to be 2. In addition, inhibition of growth against Candida albicans [1] (MIC) required 1 µg/mL (≈ 3.3 µM).
On the same counts, the results for `CCC(C)(C)c1ccc(Sc2cccc3nc(N)nc(N)c23)cc1` are 10 and 10 µg/mL (≈ 29.5 µM).
In the same order, the values of `Nc1nc(N)c2c(Sc3ccc([N+](=O)[O-])cc3)cccc2n1` are 100 and 50 µg/mL (≈ 160 µM).
`CCOc1ccc2nc(N)nc(N)c2c1Sc1ccc(C(C)(C)C)cc1`: the minimum inhibitory concentration (MIC) against Candida albicans [1] came to 1 µg/mL (≈ 2.71 µM).
Same read-out and setting: with `Nc1nc(N)c2c(Sc3ccc(N4CCOCC4)cc3)cccc2n1` the figure was greater than 50 µg/mL.
For `Nc1nc(N)c2c(Sc3ccc(C(F)(F)F)cc3)cccc2n1`, the Selectivity index with Candida albicans [2] came out at 5. This molecule also returned an MIC with Candida albicans [1] of 25 µg/mL (≈ 74.3 µM).
In the same order, the values of `COc1ccccc1Sc1cccc2nc(N)nc(N)c12` are 4 and 10 µg/mL (≈ 33.5 µM).

Source of the values: ChEMBL document CHEMBL1128547, “Selective inhibitors of Candida albicans dihydrofolate reductase: activity and selectivity of 5-(arylthio)-2,4-diaminoquinazolines” (J Med Chem, 1995).
